# Experimental data taken from ChEMBL document CHEMBL1132219, “Synthesis of novel phenserine-based-selective inhibitors of butyrylcholinesterase for Alzheimer's disease” (J Med Chem, 1999).
# Target: Acetylcholinesterase (Homo sapiens, UniProt P22303)
# Test: Ability to inhibit acetylcholinesterase (AChE), freshly prepared from human erythrocytes
# Summary of the method: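 AChE from freshly collected blood: erythrocytes washed five times in isotonic saline, lysed in 9 volumes of 0.1 M Na3PO4 pH 7.4 with 0.5% Triton-X, diluted to final 1:200. Compounds preincubated with enzyme 30 min at room temperature, then with substrate and DTNB 25 min at 37 °C, pH 8.0. Final range 0.3 nM–[…] in half-log steps. IC50 from logit-activity versus log concentration. Four runs.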
# Sequence of Acetylcholinesterase (P22303 whole entry): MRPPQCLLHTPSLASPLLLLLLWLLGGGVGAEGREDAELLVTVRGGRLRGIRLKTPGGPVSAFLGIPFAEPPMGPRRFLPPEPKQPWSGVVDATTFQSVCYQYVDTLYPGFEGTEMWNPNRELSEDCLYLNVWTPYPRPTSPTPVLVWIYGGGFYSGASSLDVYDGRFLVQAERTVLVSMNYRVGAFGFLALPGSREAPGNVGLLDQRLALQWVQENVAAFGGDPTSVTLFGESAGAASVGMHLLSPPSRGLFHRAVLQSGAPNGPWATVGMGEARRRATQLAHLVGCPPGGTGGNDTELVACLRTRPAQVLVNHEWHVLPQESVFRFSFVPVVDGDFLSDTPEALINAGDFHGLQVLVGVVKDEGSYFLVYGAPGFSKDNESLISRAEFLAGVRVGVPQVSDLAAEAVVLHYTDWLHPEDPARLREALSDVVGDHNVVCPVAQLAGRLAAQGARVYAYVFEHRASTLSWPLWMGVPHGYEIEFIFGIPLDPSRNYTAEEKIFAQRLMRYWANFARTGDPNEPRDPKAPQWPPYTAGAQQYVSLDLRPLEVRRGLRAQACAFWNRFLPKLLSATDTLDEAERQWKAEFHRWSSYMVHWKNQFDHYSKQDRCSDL
row,Compound,IC50 [µM]
1,Cc1ccccc1NC(=O)Oc1ccc2c(c1)[C@]1(C)CCN(CCc3ccccc3)C1N2C (some centres not stated),0.55
2,CC(C)c1ccc(NC(=O)Oc2ccc3c(c2)[C@]2(C)CCN(C)C2N3)cc1 (some centres not stated),2.02
3,Cc1ccccc1NC(=O)Oc1ccc2c(c1)[C@]1(C)CCN(C)C1N2C (some centres not stated),0.0103
4,Cc1ccccc1NC(=O)Oc1ccc2c(c1)[C@]1(C)CCN(C)C1N2Cc1ccccc1 (some centres not stated),0.1
5,Cc1ccccc1NC(=O)Oc1ccc2c(c1)[C@]1(C)CCN(C)C1N2 (some centres not stated),0.04
6,CC(C)c1ccc(NC(=O)Oc2ccc3c(c2)[C@]2(C)CCNC2N3)cc1 (some centres not stated),0.11
7,Cc1ccccc1NC(=O)Oc1ccc2c(c1)[C@]1(C)CCNC1N2C (some centres not stated),0.017
8,CC(C)c1ccc(NC(=O)Oc2ccc3c(c2)[C@]2(C)CCNC2N3C)cc1 (some centres not stated),0.324
9,CC(C)c1ccc(NC(=O)Oc2ccc3c(c2)[C@]2(C)CCN(CCc4ccccc4)C2N3C)cc1 (some centres not stated),> 30
10,Cc1ccccc1NC(=O)Oc1ccc2c(c1)[C@]1(C)CCN(Cc3ccccc3)C1N2Cc1ccccc1 (some centres not stated),1.76
11,CC(C)c1ccc(NC(=O)Oc2ccc3c(c2)[C@]2(C)CCN(C)C2N3Cc2ccccc2)cc1 (some centres not stated),13
12,CC(C)c1ccc(NC(=O)Oc2ccc3c(c2)[C@]2(C)CCN(Cc4ccccc4)C2N3Cc2ccccc2)cc1 (some centres not stated),> 30
13,Cc1ccccc1NC(=O)Oc1ccc2c(c1)[C@]1(C)CCNC1N2 (some centres not stated),0.285

# Target: Cholinesterase (Homo sapiens, UniProt P06276)
# Test: Ability to inhibit butyrylcholinesterase (BChE), freshly prepared from human plasma
# Assay type: cell-free
# Sequence of Cholinesterase (P06276 whole entry): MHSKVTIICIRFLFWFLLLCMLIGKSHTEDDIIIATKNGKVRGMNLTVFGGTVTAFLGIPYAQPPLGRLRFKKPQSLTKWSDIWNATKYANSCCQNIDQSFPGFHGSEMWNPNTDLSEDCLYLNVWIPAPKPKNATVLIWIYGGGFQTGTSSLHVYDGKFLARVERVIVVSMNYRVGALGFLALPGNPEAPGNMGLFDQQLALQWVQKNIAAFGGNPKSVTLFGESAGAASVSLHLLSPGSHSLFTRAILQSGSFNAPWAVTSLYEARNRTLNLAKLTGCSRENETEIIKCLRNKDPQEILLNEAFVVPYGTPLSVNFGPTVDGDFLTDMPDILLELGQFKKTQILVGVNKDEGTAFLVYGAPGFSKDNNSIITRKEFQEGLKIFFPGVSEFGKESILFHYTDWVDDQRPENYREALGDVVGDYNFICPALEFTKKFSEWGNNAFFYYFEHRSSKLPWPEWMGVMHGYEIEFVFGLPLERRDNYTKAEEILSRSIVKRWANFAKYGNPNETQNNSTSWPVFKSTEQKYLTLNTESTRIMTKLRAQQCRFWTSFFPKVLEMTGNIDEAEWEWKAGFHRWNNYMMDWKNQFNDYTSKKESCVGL
row,Compound,IC50 [µM]
1,Cc1ccccc1NC(=O)Oc1ccc2c(c1)[C@]1(C)CCN(CCc3ccccc3)C1N2C (some centres not stated),1.79
2,CC(C)c1ccc(NC(=O)Oc2ccc3c(c2)[C@]2(C)CCN(C)C2N3)cc1 (some centres not stated),0.078
3,Cc1ccccc1NC(=O)Oc1ccc2c(c1)[C@]1(C)CCN(C)C1N2Cc1ccccc1 (some centres not stated),0.6
4,Cc1ccccc1NC(=O)Oc1ccc2c(c1)[C@]1(C)CCN(C)C1N2 (some centres not stated),1.43
5,CC(C)c1ccc(NC(=O)Oc2ccc3c(c2)[C@]2(C)CCNC2N3)cc1 (some centres not stated),0.001
6,Cc1ccccc1NC(=O)Oc1ccc2c(c1)[C@]1(C)CCNC1N2C (some centres not stated),2.17
7,CC(C)c1ccc(NC(=O)Oc2ccc3c(c2)[C@]2(C)CCNC2N3C)cc1 (some centres not stated),0.0083
8,CC(C)c1ccc(NC(=O)Oc2ccc3c(c2)[C@]2(C)CCN(CCc4ccccc4)C2N3C)cc1 (some centres not stated),0.006
9,Cc1ccccc1NC(=O)Oc1ccc2c(c1)[C@]1(C)CCN(Cc3ccccc3)C1N2Cc1ccccc1 (some centres not stated),0.641
10,CC(C)c1ccc(NC(=O)Oc2ccc3c(c2)[C@]2(C)CCN(C)C2N3Cc2ccccc2)cc1 (some centres not stated),0.085
11,CC(C)c1ccc(NC(=O)Oc2ccc3c(c2)[C@]2(C)CCN(Cc4ccccc4)C2N3Cc2ccccc2)cc1 (some centres not stated),0.132
12,Cc1ccccc1NC(=O)Oc1ccc2c(c1)[C@]1(C)CCNC1N2 (some centres not stated),0.396

# Target: T1, Cholinesterases; ACHE & BCHE (Homo sapiens) (UniProt P06276+P22303)
# Test: AChE selectivity = IC50(BChE) / IC50(AChE).
# Assay type: protein assay
# T1 sequence (P06276 whole entry, looked up): as the sequence (P06276 whole entry) above
# T1 sequence (P22303 whole entry, looked up): as the sequence (P22303 whole entry) above
row,Compound,Selectivity
1,Cc1ccccc1NC(=O)Oc1ccc2c(c1)[C@]1(C)CCN(CCc3ccccc3)C1N2C (some centres not stated),3
2,Cc1ccccc1NC(=O)Oc1ccc2c(c1)[C@]1(C)CCN(C)C1N2Cc1ccccc1 (some centres not stated),6
3,Cc1ccccc1NC(=O)Oc1ccc2c(c1)[C@]1(C)CCN(C)C1N2 (some centres not stated),36
4,Cc1ccccc1NC(=O)Oc1ccc2c(c1)[C@]1(C)CCNC1N2C (some centres not stated),127
5,Cc1ccccc1NC(=O)Oc1ccc2c(c1)[C@]1(C)CCNC1N2 (some centres not stated),1
6,CN1CC[C@@]2(C)c3cc(OC(=O)Nc4ccccc4)ccc3N(C)C12 (some centres not stated),65

# Target: T1, Cholinesterases; ACHE & BCHE (Homo sapiens)
# Test: BChE selectivity = IC50(AChE) / IC50(BChE).
# Assay type: protein assay
row,Compound,Selectivity
1,CC(C)c1ccc(NC(=O)Oc2ccc3c(c2)[C@]2(C)CCN(C)C2N3)cc1 (some centres not stated),26
2,CC(C)c1ccc(NC(=O)Oc2ccc3c(c2)[C@]2(C)CCNC2N3)cc1 (some centres not stated),110
3,CC(C)c1ccc(NC(=O)Oc2ccc3c(c2)[C@]2(C)CCNC2N3C)cc1 (some centres not stated),39
4,Cc1ccccc1NC(=O)Oc1ccc2c(c1)[C@]1(C)CCN(Cc3ccccc3)C1N2Cc1ccccc1 (some centres not stated),3
5,CC(C)c1ccc(NC(=O)Oc2ccc3c(c2)[C@]2(C)CCN(C)C2N3Cc2ccccc2)cc1 (some centres not stated),152
6,CC(C)c1ccc(NC(=O)Oc2ccc3c(c2)[C@]2(C)CCN(Cc4ccccc4)C2N3Cc2ccccc2)cc1 (some centres not stated),> 227
